Data as given in publication PMC7825275 (Cancer chemotherapy and pharmacology, 2019).

Columns and labels:
[1] = system: patients with advanced solid tumors; type: in vivo, human
How it was run: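 Standard 3+3 escalation with modified Fibonacci steps. Oral veliparib was given every 12 h on days 1–7 of 21-day cycles, with IV carboplatin/paclitaxel on day 3. For the first 46 patients, cycle 1 was chemotherapy alone and DLT was scored in cycle 2; afterwards all three agents were given in cycle 1, which was the DLT cycle. Growth factors were barred in cycles 1–2. MTD was the highest dose with ≤1/6 DLTs.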

[2] = Reported veliparib half-life; type: in vivo, human; conditions: for a 6.1 h half-life
patients [3] = conditions: with topotecan 0.6 mg on days 1-5; profound myelosuppression; cited from earlier work
[4] = system: previously untreated non-small cell lung cancer; conditions: with carboplatin (AUC=6) plus paclitaxel (200 mg/m^2), Japanese patients; cited from earlier work
patients [5] = conditions: out of 35 patients enrolled, with oral daily cyclophosphamide; cited from earlier work

SMILES: C[C@]1(c2nc3c(C(N)=O)cccc3[nH]2)CCCN1 [veliparib]
- patients with dose-limiting toxicities during DLT observation cycle ([1]; all dose levels): 8 patients
- DLTs at dose level 7 ([1]; veliparib 80 mg bid): 1/6
- DLTs at the MAD, patients with DLT of evaluable patients ([1]; veliparib 120 mg BID, paclitaxel 200 mg/m^2, carboplatin AUC 6, febrile neutropenia, hyponatremia): 2 of 7
- maximum administered dose (MAD), veliparib dose ([1]; with paclitaxel 200 mg/m^2 and carboplatin AUC 6 (dose level 8)): 120 mg BID
- expected accumulation ratio by day 3 based on reported half-life [2]: 1.34
- MTD, veliparib dose (patients [3]): 10 mg bid
- MTD, veliparib dose [4]: 120 mg
- partial responses (patients [5]): seven
